Measured values collected from several papers.
Each line is one published result; the experiments were not run side by side.
Target: Mitogen-activated protein kinase 1 (MAPK1, Homo sapiens, UniProt P28482)

| Compound | effect on | technique | concentration | remaining binding [%] |
| --- | --- | --- | --- | --- |
| CNC(=O)[C@@H]1CC[C@@H](n2c(-c3ccc4cnccc4c3)nc3ccc(C(=O)NCc4cccc(C(N)=O)c4)cc32)C1 | binding | competition with immobilised ligand | 1 µM | 91 |
| C[C@@H]1CN(c2cc(-c3n[nH]c4ccc(OC5(C)CC5)cc34)ncn2)C[C@H](C)O1 | cell-free assay | competition with immobilised ligand | 0.1 µM | 98 |
| COc1ncc2cc3ccccc3nc2c1C#N | cell-free assay | competition with immobilised ligand | 5 µM | 100 |
| Cc1cnn2ncc(-c3ccnc(N(C)C)n3)c2c1 | binding | – | 1 µM | 100 |
| CCCOc1ccc([C@@H]2[C@@H](C(=O)O)[C@H](c3ccc4c(c3)OCO4)CN2CC(=O)Nc2c(CC)cccc2CC)cc1 | cell-free assay | competition with immobilised ligand | 1 µM | 100 |
| O=C(Nc1c[nH]nc1C(=O)NC1CCNCC1)c1cc(F)cc(F)c1 | binding | competition with immobilised ligand | 1 µM | 100 |
| N[C@@H]1CCN(c2nccc(-c3cnn4ncccc34)n2)C1 | binding | – | 1 µM | 100 |
| COc1cccc(CNC(=O)c2nc3scc(COCc4ccc(C(=O)O)cc4)c3c(=O)[nH]2)c1 | cell-free assay | competition with immobilised ligand | 1 µM | 100 |
| O=C(NCCCN1CCOCC1)c1ccc(Nc2nccc(-c3cc4ccccc4s3)n2)cc1 | binding | competition with immobilised ligand | 1 µM | 89 |
| F[C@@H]1CCN(c2nccc(-c3cnn4ncccc34)n2)C1 | binding | – | 1 µM | 100 |
| O=C(c1ccc(Nc2ncc(Cl)c(-c3cc4ccccc4s3)n2)cc1)N1CCC(N2CCCC2)CC1 | binding | competition with immobilised ligand | 1 µM | 100 |
| c1cnn2ncc(-c3ccnc(N4CCC45COC5)n3)c2c1 | binding | – | 1 µM | 100 |
| c1cncc(-c2cccc(Nc3nccc(NC4CCCCC4)n3)c2)c1 | binding | competition with immobilised ligand | 10 µM | 92 |
| O=C(c1ccc(Nc2nccc(-c3cc4ccccc4s3)n2)cc1)N1CCC(N2CCCC2)CC1 | binding | competition with immobilised ligand | 1 µM | 100 |
| CCCCN(CCCC)C(=O)CN1C[C@@H](c2cc(OC)c3c(c2)OCO3)[C@H](C(=O)O)[C@H]1CC(C)(C)CCC | cell-free assay | competition with immobilised ligand | 1 µM | 82.1 |
| CN(C)c1ncc(F)c(-c2cnn3ncccc23)n1 | binding | – | 1 µM | 82 |
| Cc1c(C(=O)O)cc(-c2ccc(C3CCNCC3)cc2)c2ccc(-c3ccc(C(F)(F)F)cc3)cc12 | binding | competition with immobilised ligand | 1 µM | 100 |
| FC(F)(F)Oc1cccc(-c2cnc3ccc(-c4ccncc4)nn23)c1 | cell-free assay | competition with immobilised ligand | 5 µM | 100 |
| C[C@H]1CCN(c2nccc(-c3cnn4ncccc34)n2)C1 | binding | – | 1 µM | 100 |
| Cn1nc(C(F)(F)F)cc1-c1cnc(N2CCc3cc(S(=O)(=O)Nc4c(F)cc(Cl)cc4F)cc(N4CCCC4=O)c32)nc1 | cell-free assay | competition with immobilised ligand | 1 µM | 100 |
| CN(c1nccc(-c2cnn3ncccc23)n1)C1CC1 | binding | – | 1 µM | 100 |
| Cn1nc(C(=O)NCc2ccc(C(=O)O)cc2)cc1-c1ccc2[nH]ccc2c1 | cell-free assay | competition with immobilised ligand | 0.1 µM | 94 |
